# Bioassay records (PubChem BioAssay)
# A selection: hits, their analogues and other compounds. The true share with any hit is near 1%.
# procasp7 counter: counter-screen for procaspase-3 activators: activators of human procaspase-7 | activation, % at 8.5 µM | P55210 | 330,000 compounds, 0.093% hits | recombinant procaspase-7, Ac-DEVD-pNA absorbance 405 nm; D23A/D198A/D206A triple mutant, cannot self-cleave; scale: DMSO 0, 5 µM enzyme 100;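 active = percent activation above the screen-wide mean plus 3 SD, cut at about 25% in these data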
#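 Assay system: Uncleavable procaspase-7 mutant enzyme; Input: 2 µM procaspase-7 mutant as dispensed; Also added: DEVD-pNA substrate; Medium: Zinc-free HEPES pH 7.4 with 300 mM NaCl, 0.01% Triton X-100; Timing: 1 h compound preincubation, 2 h substrate cleavage, 25 °C; Measured by: Epi-absorbance of released pNA at 405 nm, two timepoints.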
# Fam108B counter: blocks mouse Fam108B hydrolase in RBBP9 counter-screen; inhibition, % at 9.51 µM; recombinant Fam108B, FP-Rh probe fluorescence polarization; 300,000 compounds, 0.33% hits; AID 1947;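 active = inhibition above the screen mean inhibition plus 3 SD, computed separately per campaign, cut at about 18% in these data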;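 note: inhibitors lower polarization as less probe binds the enzyme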
# PME-1 inh: blocks human protein phosphatase methylesterase 1. recombinant PME-1, FP-Rh probe fluorescence polarization. Q9Y570. inhibition, % at 5.9 µM. 320,000 compounds, 0.53% hits;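 active = inhibition above the campaign mean of all compounds plus 3 SD, cut at about 26% in these data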;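 note: competitive labeling of PME-1 active site by serine hydrolase directed probe; 0% = PME-1 with DMSO and 100% = wells lacking PME-1 enzyme; inhibitors block probe labeling so polarization falls and inhibition rises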
# LYPLA1 inh: blocks human lysophospholipase 1, a PME1 counter-screen; recombinant LYPLA1, FP-Rh probe fluorescence polarization; inhibition, % at 5.9 µM; 320,000 compounds, 0.16% hits; AID 2174;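 active = inhibition above the mean of all tested compounds plus 3 SD, set per campaign, cut at about 14% in these data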;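 note: inhibitors block serine hydrolase probe labeling of LYPLA1 so polarization falls; 0% = enzyme with DMSO and 100% = wells lacking LYPLA1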
# Target sequence (O75608 whole entry, looked up): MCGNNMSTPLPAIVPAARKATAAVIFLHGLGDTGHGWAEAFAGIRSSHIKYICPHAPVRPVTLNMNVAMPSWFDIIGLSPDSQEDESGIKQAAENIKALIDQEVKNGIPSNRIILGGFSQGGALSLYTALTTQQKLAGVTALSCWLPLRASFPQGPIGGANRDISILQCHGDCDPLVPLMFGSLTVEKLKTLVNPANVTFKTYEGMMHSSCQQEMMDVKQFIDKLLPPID
# LYPLA2 inh: counter-screen for PME1 inhibitors: inhibitors of human LYPLA2 | recombinant LYPLA2, FP-Rh probe fluorescence polarization | inhibition, % at 5.9 µM | 320,000 compounds, 0.38% hits;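 active = inhibition above the screen-wide mean plus 3 SD, limit set per campaign, cut at about 26% in these data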;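 note: 0% = LYPLA2 with DMSO and 100% = wells lacking LYPLA2 enzyme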
# proCasp3 act: procaspase-3 (human) activation; P42574; recombinant procaspase-3 D3A, Ac-DEVD-pNA absorbance 405 nm; activation, % at 8.5 µM; 330,000 compounds, 0.11% hits;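 active = activation above the mean of all tested compounds plus 3 SD, cut at about 21% in these data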;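 note: 0% = DMSO alone and 100% = DMSO wells spiked with extra 5 µM PC-3 D3A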
# Target sequence (P42574 whole entry D9A/D28A/D175A): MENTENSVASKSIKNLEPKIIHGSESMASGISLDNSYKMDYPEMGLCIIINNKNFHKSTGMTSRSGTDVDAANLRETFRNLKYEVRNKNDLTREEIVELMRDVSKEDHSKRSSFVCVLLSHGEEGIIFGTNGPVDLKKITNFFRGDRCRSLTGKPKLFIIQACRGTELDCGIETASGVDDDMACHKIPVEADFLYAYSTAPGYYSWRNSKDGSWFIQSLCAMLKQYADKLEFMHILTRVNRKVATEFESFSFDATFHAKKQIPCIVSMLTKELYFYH
#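 Evaluation: percent activation relative to control range; Material: Procaspase-3 D3A mutant, all three cleavage aspartates alanine; Compound: single dose, 8.5 µM nominal compound, 0.8% DMSO; Replication: one well per compound; Signal: absorbance at 405 nm, 0 and 120 min; Schedule: 1 h preincubation plus 2 h reaction at 25 °C.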
# Fam108b inh conf: confirmation of mouse Fam108b serine hydrolase inhibitors; shares compounds with Fam108B counter; recombinant Fam108b, FP-Rh probe fluorescence polarization; inhibition, % at 9.51 µM; 930 compounds, 44% hits; AID 1978;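 active = inhibition above a limit from the primary screen, the mean over all compounds plus 3 SD, cut at about 19% in these data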;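 note: 0% = median of active Fam108b wells and 100% = catalytically dead S170A mutant; inhibitors free the probe so polarization falls as inhibition rises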
# Fam108b inh: inhibits mouse Fam108b in gel-based ABPP | shares compounds with Fam108B counter | recombinant Fam108b, fluorophosphonate probe | inhibition, % at 20 µM | 260 compounds, 44% hits; in the data active = inhibition above about 40%
# * = called active by the depositor; nt = no result given.
SMILES,procasp7 counter,Fam108B counter,PME-1 inh,LYPLA1 inh,LYPLA2 inh,proCasp3 act,Fam108b inh conf,others
Cc1ccc(-c2ccc(/C=C3\C(=O)ON=C3c3ccccc3)o2)c([N+](=O)[O-])c1,-3,22*,11,6,6,3,7,
CC(=O)Nc1ccc(N=Cc2c(O)c(C(=O)Nc3ccccc3)cc3ccccc23)cc1,-3,22*,3,0,0,1,14,
CN(C(=O)c1ccc(NC(=O)Cc2cccc([N+](=O)[O-])c2)cc1)C1CCCC1,14,nt,nt,nt,nt,1,nt,
CC1CCN(S(=O)(=O)c2ccc(C(=O)Nc3ccccc3-c3nc4ccccc4[nH]3)cc2)CC1,5,29*,-46,-27,-32,6,71*,Fam108b inh=100*
Cc1ccc(NC(=O)CSc2nc3nn(-c4ccccc4)c(=O)c-3c3n2CCCCC3)cc1F,8,nt,nt,nt,nt,4,nt,
O=C(O)COc1ccccc1C=NNc1ccc([N+](=O)[O-])cc1S(=O)(=O)Nc1ccc(Cl)cc1,-39,nt,nt,nt,nt,-22,nt,
O=C(Nc1nc(-c2ccco2)c(-c2ccco2)s1)c1cnccn1,-21,25*,-3,-3,-4,-8,5,
COc1ccccc1NC(=O)Nc1nc(CC(=O)Nc2ccc(F)c(F)c2)cs1,3,20*,-23,-28,-32,10,-18,
Cn1c(O)c(C=NNC(=O)c2cc3ccccc3cc2O)c2ccccc21,nt,nt,nt,nt,nt,nt,nt,Fam108b inh=55*
Cc1cc(C)n2nc(SCC(=O)N3CC(C)CC(C)C3)nc2n1 (stereo not given),-3,nt,nt,nt,nt,3,nt,
CN1C2CCC1CC(OC(=O)C(CO)c1ccccc1)C2 (stereo not given),nt,1,-2,-6,-4,nt,nt,
COCCn1c(=O)[nH]c2cc(C(=O)N3CCN(c4ccccc4)CC3)ccc2c1=O,5,-1,-6,4,7,8,nt,
CCc1cccc2cc3c(N)c(C(=O)Nc4ccc(S(=O)(=O)N5CCCC5)cc4)sc3nc12,-5,54*,38*,-8,14,-23,-17,
COc1ccc(Cl)cc1Nc1nc(-c2sc(NC(=O)c3ccco3)nc2C)cs1,-3,19*,12,-17,-22,4,6,
CC(=O)OC[C@]12CC[C@H]3[C@@](C)(CC[C@H]4C(C)(C)CCC[C@]34C)[C@@H]1C[C@H](C1=CC(=O)O[C@@H]1OC(C)=O)O2,-19,nt,nt,nt,nt,-10,nt,
Cc1ccc(C2C3=C(CC(C)(C)CC3=O)N=C3c4ccccc4C(=O)C32)cc1 (stereo not given),-2,23*,11,-7,-1,2,15,
COc1ccc(-c2csc(NC(=O)c3ccccc3F)n2)cc1,1,-6,-3,-1,2,8,nt,
COC(=O)c1[nH]c2c(c1C)C(=O)CC(c1cccc(OC)c1)C2 (stereo not given),13,4,1,3,7,4,nt,
Cc1ccc(C)c(S(=O)(=O)Nc2cc(SCC(=O)O)c(O)c3ccccc23)c1,-14,29*,28*,4,35*,-18,-10,
O=C(Nc1ccc(N2CCCC2)c(S(=O)(=O)Nc2cccc(C(F)(F)F)c2)c1)c1cccs1,-3,21*,8,-9,-5,-11,33*,Fam108b inh=85*
O=C(CSc1nnc(Cc2csc(Nc3cccc(Cl)c3)n2)o1)N1CCc2ccccc21,0,19*,7,-12,-9,-6,-13,
O=C(COc1ccccc1C(=O)N/N=C\c1ccc(O)c(O)c1)N/N=C/c1ccc(O)c(O)c1,-7,35*,35*,-12,-16,-9,2,
O=C(Nc1ccc(F)cc1)Nc1ccc(NC(=O)c2ccccc2O)cc1,13,2,-2,-4,-8,6,nt,
N=C1/C(=C/c2ccc(-c3cccc(C(=O)O)c3)o2)C(=O)N=C2SC=C(c3ccccc3)N12,-12,37*,-12,-18,-21,-16,18*,
CC1=NN(c2ccc(Cl)cc2)C(=O)C1C(c1cccc(O)c1)c1c(C)[nH]n(-c2ccc(Cl)cc2)c1=O (stereo not given),-5,31*,17,-4,18,10,17,
SMILES,procasp7 counter,Fam108B counter,PME-1 inh,LYPLA1 inh,LYPLA2 inh,proCasp3 act,Fam108b inh conf,others
CC(C)(C)OC(=O)C[C@H]1C/C=C\C[C@@H](CC(=O)N(CCO)Cc2ccccc2)C(=O)NC[C@@H](c2ccccc2)OC1=O,13,nt,nt,nt,nt,4,nt,
O=[N+]([O-])c1cccc(C2CC(c3ccccc3)=NN2c2ccccc2)c1 (stereo not given),-5,6,-4,-3,1,6,nt,
COc1ccc2nc(N3C(=O)/C(=C/c4ccccc4)NC3=S)sc2c1,7,20*,58*,4,-3,-2,22*,
Cc1ccc(S(=O)(=O)/N=C2\C=C(Nc3ccc(O)cc3)C(=O)c3ccccc32)cc1,-2,nt,nt,nt,nt,-2,nt,
C1=C(CCNc2ncnc3c2[nH]c2ccccc23)CCCC1,5,21*,45*,-10,-8,-1,8,
Oc1ccc(Nc2nc3ccccc3nc2Nc2ccc(O)cc2)cc1,-32,45*,33*,-13,-20,-14,15,
O=C(C1CCCCC1)N1CCc2[nH]c3ccc(F)cc3c2C1,-17,-4,-1,0,8,0,nt,
COc1ccccc1CNc1ncc(-c2ccc(F)cc2)n1C,2,2,0,-2,-1,-2,nt,
O=C(Nc1ccc(-c2csc(Nc3cccc(C(F)(F)F)c3)n2)cc1)c1cc([N+](=O)[O-])cc(C(F)(F)F)c1,-1,41*,1,-5,-7,2,11,
O=C(Nc1ccc(F)cc1)Nc1ccc(N2CCCC2)c(S(=O)(=O)Nc2ccccc2Cl)c1,1,25*,26,-25,-2,3,37*,Fam108b inh=95*
COc1ccccc1COCC(O)CN1CCN(S(=O)(=O)c2cccc(F)c2)CC1 (stereo not given),-11,nt,-4,-2,3,-5,nt,
COc1ccccc1NS(=O)(=O)c1cc(NC(=O)c2cccs2)ccc1N1CCCC1,-23,7,-14,-15,-7,-12,nt,
O=C(O)c1ccc(S(=O)(=O)N2CCc3ccccc3C2)cc1,-6,1,-6,-3,0,-4,nt,
O=C(Nc1ccc(Oc2ccc(Cl)cc2)c(Cl)c1)c1cc(I)cc(I)c1O,6,18*,8,13,-2,3,-2,
C=CCn1c(O)c(N=NC(=O)OCC)c2ccccc21,0,3,-3,3,0,9,nt,
